In the library only some 4.8% were active in any assay of this set; here they are far more common.
FLuc inhib CS: counter-screen for luciferase assay inhibitors: firefly luciferase inhibition; P08659; ATPLite firefly luciferase biochemical luminescence, 10 min; inhibition, % at 10 µM; hit rate 1.5% among 200,000;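 active = inhibition above about 50% when tested at 10 µM, limit read from the data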
Target sequence (P08659 whole entry, looked up): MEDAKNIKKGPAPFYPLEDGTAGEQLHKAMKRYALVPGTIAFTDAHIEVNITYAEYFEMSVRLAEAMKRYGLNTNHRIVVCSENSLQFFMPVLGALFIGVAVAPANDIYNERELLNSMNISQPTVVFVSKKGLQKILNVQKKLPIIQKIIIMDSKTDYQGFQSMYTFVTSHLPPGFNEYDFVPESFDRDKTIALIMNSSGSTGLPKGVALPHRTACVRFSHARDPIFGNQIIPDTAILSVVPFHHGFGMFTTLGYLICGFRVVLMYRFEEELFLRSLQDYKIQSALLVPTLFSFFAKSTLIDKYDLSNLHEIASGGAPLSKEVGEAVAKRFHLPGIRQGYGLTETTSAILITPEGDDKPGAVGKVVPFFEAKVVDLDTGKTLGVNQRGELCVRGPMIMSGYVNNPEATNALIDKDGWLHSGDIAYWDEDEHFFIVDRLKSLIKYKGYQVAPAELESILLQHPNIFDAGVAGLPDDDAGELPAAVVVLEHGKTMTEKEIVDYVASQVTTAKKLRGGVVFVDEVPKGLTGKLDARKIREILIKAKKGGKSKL
STAT1 activator: increases IFN-gamma driven STAT1 reporter signal. hit rate 2.6% among 200,000. NIH 3T3 STAT1-luciferase reporter, luminescence; 100% = IFN-gamma alone, no compound. activation (% of control), % at 5.5 µM;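 active = activation above the screen-wide mean activation plus 3 SD, cut at about 130% in these data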;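 also: raw ratio to IFN-gamma control signal so 100% means no change and 0% no light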
NF-kB neuron act: raises NF-kB expression in human neuronal cells; NF-kB reporter expression; active compounds read high; fold change at 12.5 µM; hit rate 1.6% among 190,000; AID 1239; in the data active = fold change above about 3.3
APP 5'UTR act: APP 5'UTR luciferase reporter activation; hit rate 1% among 190,000; activation, % at 2 µM; SH-SY5Y APP 5'UTR luciferase reporter, luminescence; zero percent = DMSO vehicle wells;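 active = activation above a set limit, based on mean plus 3 SD of controls, cut at about 140% in these data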
FLuc stim CS: firefly luciferase counter-screen for stimulation assays. activation factor at 10 µM. 200,000 tested, under 10 active. ATPlite luciferase biochemical, luminescence, 10 min; 0 = ATP-free wells, 1 = DMSO control. P08659;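 active = luciferase activation factor, scaled between plate controls, of at least 2 with compound at 10 µM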
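Material: luciferase plus luciferin reagent, cell-free. Medium: PBS buffer for ATP. Also added: ATP substrate, dispensed from a 10.24 µM working solution in PBS. Doses: test compounds dosed from 2 mM stocks in 100% DMSO. Incubation: 10 min post-reagent at room temperature. Technique: light output (luminescence). Read-out basis: luminescence gain marking luciferase activators.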
APP 5UTR inh: APP translation inhibition; SH-SY5Y APP 5'UTR-luciferase reporter, luminescence; inhibition, % at 2 µM; hit rate 0.82% among 190,000;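 active = inhibition above a set limit, derived from the sample mean plus 3 SD, cut at about 45% in these data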
Numbers without * were called inactive; x = no result shown.

SMILES	FLuc inhib CS	STAT1 activator	NF-kB neuron act	APP 5'UTR act	FLuc stim CS	APP 5UTR inh
Nc1nc(SCC(=O)c2cc3ccccc3o2)n[nH]1	3	98	0.94	23	1	-23
O/C(=C\Sc1nnc(Cc2ccccc2)o1)c1ccc(F)cc1	-3	92	1.3	0	1	0
CC(=O)c1cccc(NC(=S)NC(=O)CC(C)C)c1	-4	104	1.6	18	1	-18
O=C(Nc1ccc(OC(F)F)c(Cl)c1)c1ccccn1	47	146*	9.4*	139*	0.5	-139
O=c1c2c(nc3cc(-c4ccccc4)[nH]n13)CCS2	60*	116	7.7*	113	0.4	-113
O=C(Nc1ccc(N2C(=O)CCC2=O)cc1Cl)c1cccs1	-6	104	1.2	13	1.1	-13
COc1ccc(NC(=S)NN(C)C(=S)Nc2ccc(OC)cc2)cc1	-5	104	1	-93	1.1	93*
CC(=O)Oc1ccc(Cl)cc1/C=C/c1ccc2ccccc2n1	-2	95	7.3*	88	1	-88
CCOP(=O)(OCC)c1nc(-c2ccc(Cl)cc2Cl)oc1N1CCOCC1	-8	97	0.98	-3	1.1	3
CCOC(=O)c1c(N)sc(C(=O)Nc2ccccc2)c1C	84*	106	7.1*	222*	0.2	-222
CCCN1CNc2c(c(=O)[nH]c(=S)n2CCc2ccccc2)C1	-4	98	0.99	-5	1	5
O=C(Nc1ccncc1)c1cncc(Br)c1	0	95	1	13	1	-13
COC(=O)C1=C(C(=O)OC)C(c2ccccc2O)c2sc(=O)[nH]c2S1 (stereo not given)	-5	90	1.1	15	1.1	-15
CC(C)c1cc(C(=O)Nc2ccc3c(c2)OCO3)no1	45	116	6.4*	145*	0.5	-145
C/C(=N/N=C/c1ccc(N(C)C)cc1)c1ccccc1	77*	133*	1.7	189*	0.2	-189
O=C(NCCOc1ccccc1Cl)c1cc(F)c(F)cc1Cl	-2	130*	3.8*	124	1	-124
CCOC(=O)c1c(C)[nH]c(C(=O)N/N=C/c2ccc(Br)cc2)c1C	-4	102	1.1	-95	1	95*
CC(=O)Nc1ccc(-c2ccnc(-c3ccc(NC(C)=O)cc3)n2)cc1	2	97	0.88	-18	1	18
CNS(=O)(=O)c1cccc(C(=O)OCc2cc(=O)n3cc(Br)ccc3n2)c1	0	97	0.73	-10	1	10
CCOC(=O)c1c(C)[nH]c(C)c1C(=O)COC(=O)/C=C/c1ccc(Cl)cc1	-16	96	1.1	-12	1.2	12
COc1ccc(-c2nc(-c3ccc(Br)o3)no2)cc1	39	119	6.7*	106	0.6	-106
C=CCc1cccc2cc(C(=O)N3CCN(c4ccccn4)CC3)c(=O)oc12	-2	99	0.91	0	1	0
Cc1ccc(NC(=O)N2CCc3ccccc32)cc1C	86*	93	9.2*	160*	0.1	-160
Clc1ccc(-c2cn3c(n2)CCC3)cc1	10	121	3.5*	115	0.9	-115
COc1ccc(-n2nnnc2SCC(=O)NCCc2ccccc2)cc1OC	-5	97	0.97	6	1.1	-6
SMILES	FLuc inhib CS	STAT1 activator	NF-kB neuron act	APP 5'UTR act	FLuc stim CS	APP 5UTR inh
COc1cccc(-c2cc(C(=O)Nc3cc(OC)c(OC)c(OC)c3)no2)c1	-6	97	0.87	0	1.1	0
CCc1ccc(C(=O)COC(=O)c2n[nH]c3ccccc23)cc1	63*	124	5.5*	100	0.4	-100
NNc1nc2c(F)cccc2s1	-3	146*	1.2	142*	1	-142
CCCOc1c(OC)cccc1C1CC(=O)Nc2cc3c(cc21)OCO3 (stereo not given)	-10	94	0.92	-9	1.1	9
CC(C)(C)c1ccc(OCC(=O)N2CCCCCC2)c(Br)c1	0	134*	1	19	1	-19
O=C1C(c2ccnc3ccccc23)=C(O)c2ccccc21	90*	94	3	183*	0.1	-183
CC(C)Cc1ccc(/C=C/C(=O)N2CCCCC2)cc1	14	139*	4.2*	86	0.9	-86
CN1C(=O)/C(=C/c2ccc3c(c2)OCO3)N=C1c1ccccc1	62*	98	1.2	-2	0.4	2
COc1ccc2cc(-c3cc(C(=O)O)c4ccccc4n3)ccc2c1	98*	36	6.3*	84	0	-84
Cc1ccc(C(=O)/C=C2\NCCNC2=O)cc1	67*	131*	5*	109	0.3	-109
O=C1CCCc2nc(N3CCc4ccccc43)ncc21	65*	150*	8*	89	0.4	-89
CC(COc1ccccc1)N1CCC(CO)(Cc2ccccc2)CC1 (stereo not given)	-8	94	4.4*	27	1.1	-27
COc1ccc(C(=O)c2ccc(N(C)C)cc2)c(OC)c1	-5	115	0.9	-78	1	78*
CNC(=O)c1cc2c(ccc3ccccc32)o1	8	133*	1.3	27	0.9	-27
O=C(N1CCN(c2ccc(F)cc2)CC1)C1(c2cccs2)CCOCC1	1	99	0.9	10	1	-10
N/C(=N\OC(=O)COc1ccc2ccccc2c1)c1ccccn1	1	121	2	58	1	-58
CCN(CC)S(=O)(=O)c1ccc(N/N=C/c2cc(OC)c(OC)cc2OC)nc1	-5	86	1.1	-13	1	13
Cc1nccc(-c2ccc3c(c2)OCO3)n1	1	99	1.1	6	1	-6
COC(=O)[C@H](Cc1ccccc1)NC(=O)O[C@H]1C(=O)c2ccc(OC)cc2O[C@@H]1c1ccc2c(c1)OCO2	-3	104	1.5	4	1	-4
CCn1c(/N=C/c2c[nH]c3ccccc23)nc2ccccc21	57*	108	1.1	-13	0.4	13
O=C1c2ccccc2C(=O)C1c1ccc2ccccc2n1	91*	125	1.2	129	0.1	-129
Nc1ccc2c(c1)C(=O)C(=O)c1ccccc1-2	6	88	0.11	-88	0.9	88*
O=C(COc1ccc2ccccc2c1CN1CCOCC1)N1CCc2ccccc21	-2	102	0.67	-21	1	21
COc1ccc(Nc2nc(C)c3ccccc3n2)cc1	23	134*	3	98	0.8	-98
Cc1cccnc1NC(=O)C(C)Oc1ccccc1 (stereo not given)	-2	99	1.3	3	1	-3
Cc1cccc(Cc2nnc(CCC(=O)N(C)C3CCOC3)o2)c1 (stereo not given)	0	112	1.5	8	1	-8
Cc1ccccc1-n1c(Cc2cccs2)n[nH]c1=S	8	102	1.4	-10	0.9	10
CCSC1=C(C#N)C(c2ccc(C)s2)CC(=O)N1 (stereo not given)	10	101	x	2	0.9	-2
Cc1ccc(NC2=C(Cl)C(=O)c3ccccc3C2=O)cc1	5	95	0.83	-96	0.9	96*
